Key:
[1] = tested on: Pdr5 I685A, V1372A double mutant; assay: Whole-cell R6G transport against a concentration gradient; format: cell-based, yeast
ΔPdr5 strain = assay: as above; format: cell-based, yeast; conditions: median; 90 min, 30 °C, Hepes-glucose buffer
Pdr5 G1371A strain = Pdr5 G1371A strain (Saccharomyces cerevisiae, UniProt P33302, G1371A); assay: Whole-cell R6G transport against a concentration gradient; format: cell-based, yeast; conditions: median; 90 min, 30 °C, Hepes-glucose buffer
Sequence of Pdr5 G1371A strain (P33302 whole entry G1371A): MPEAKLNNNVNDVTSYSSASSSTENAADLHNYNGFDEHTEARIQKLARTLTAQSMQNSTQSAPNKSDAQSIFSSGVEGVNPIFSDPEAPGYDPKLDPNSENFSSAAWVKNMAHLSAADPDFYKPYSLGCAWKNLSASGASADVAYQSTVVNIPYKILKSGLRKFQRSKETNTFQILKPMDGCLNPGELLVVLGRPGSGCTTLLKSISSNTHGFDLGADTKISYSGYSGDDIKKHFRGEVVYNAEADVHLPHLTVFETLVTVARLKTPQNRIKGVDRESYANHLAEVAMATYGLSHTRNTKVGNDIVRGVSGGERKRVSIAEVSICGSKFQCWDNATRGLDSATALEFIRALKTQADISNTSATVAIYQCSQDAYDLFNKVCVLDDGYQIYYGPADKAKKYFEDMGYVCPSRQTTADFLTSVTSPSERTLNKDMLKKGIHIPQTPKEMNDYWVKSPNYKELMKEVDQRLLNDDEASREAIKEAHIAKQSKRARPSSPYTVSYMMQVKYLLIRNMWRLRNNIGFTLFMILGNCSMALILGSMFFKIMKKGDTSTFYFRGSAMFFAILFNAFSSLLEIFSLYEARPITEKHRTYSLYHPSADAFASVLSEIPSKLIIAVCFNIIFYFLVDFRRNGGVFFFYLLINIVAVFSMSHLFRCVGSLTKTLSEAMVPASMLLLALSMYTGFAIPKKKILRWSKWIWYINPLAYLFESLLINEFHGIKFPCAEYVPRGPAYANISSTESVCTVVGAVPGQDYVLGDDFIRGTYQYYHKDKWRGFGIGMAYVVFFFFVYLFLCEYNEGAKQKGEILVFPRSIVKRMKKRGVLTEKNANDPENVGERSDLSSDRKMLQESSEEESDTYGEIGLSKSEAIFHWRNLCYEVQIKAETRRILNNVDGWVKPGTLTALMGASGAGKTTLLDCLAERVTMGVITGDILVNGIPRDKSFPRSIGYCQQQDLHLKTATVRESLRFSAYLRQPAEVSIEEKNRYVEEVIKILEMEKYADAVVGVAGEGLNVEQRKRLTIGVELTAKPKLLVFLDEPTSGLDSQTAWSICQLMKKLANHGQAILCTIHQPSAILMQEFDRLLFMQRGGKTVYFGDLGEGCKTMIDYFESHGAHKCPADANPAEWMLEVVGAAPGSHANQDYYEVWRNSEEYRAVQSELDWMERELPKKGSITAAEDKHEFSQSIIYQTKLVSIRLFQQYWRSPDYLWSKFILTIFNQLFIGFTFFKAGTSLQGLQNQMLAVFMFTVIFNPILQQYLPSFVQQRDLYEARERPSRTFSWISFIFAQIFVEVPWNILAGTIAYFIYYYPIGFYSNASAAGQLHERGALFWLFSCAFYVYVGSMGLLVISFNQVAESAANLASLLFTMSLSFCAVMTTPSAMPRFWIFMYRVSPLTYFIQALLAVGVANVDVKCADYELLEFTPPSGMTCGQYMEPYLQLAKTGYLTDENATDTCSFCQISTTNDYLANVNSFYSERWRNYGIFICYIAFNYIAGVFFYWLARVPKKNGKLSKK
Method in brief: (§1)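 Log-phase yeast grown in YPD at 30 °C, R-1 background with integrated PDR5 under its own promoter. 3 × 10^6 cells were incubated in 0.02 M Hepes with 1 mM glucose (pH 7.0) and 20 μM R6G at 30 °C for 90 min, then washed in cold glucose-free Hepes. Median retained fluorescence was read by flow cytometry from 10,000 cells, in arbitrary units; n ≥ 4.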

Pdr5 M1373A mutant = Pdr5 M1373A mutant (Saccharomyces cerevisiae, UniProt P33302, M1373A); assay: Whole-cell R6G transport against a concentration gradient; format: cell-based, yeast; conditions: median; 90 min, 30 °C, Hepes-glucose buffer
Sequence of Pdr5 M1373A mutant (P33302 whole entry M1373A): as the sequence (P33302 whole entry G1371A) above, with A1371G, M1373A counted along it

Pdr5 F683L mutant = assay: Accumulation of R6G prior to glucose-mediated efflux; format: cell-based, yeast; conditions: 20 μM R6G, Hepes buffer, no glucose, 90 min
F683L mutant strain [2] = conditions: original characterization; cited from earlier work
Pdr5 WT control strain = Pdr5 WT control strain (Saccharomyces cerevisiae, UniProt P33302); assay: Whole-cell R6G transport against a concentration gradient; format: cell-based, yeast; conditions: median; 90 min, 30 °C, Hepes-glucose buffer
Sequence of Pdr5 WT control strain (P33302 whole entry): as the sequence (P33302 whole entry G1371A) above, with A1371G counted along it
Method in brief: as §1

[3] = tested on: M1373T and A684S mutant strains; assay: Relative drug resistance; format: cell-based, yeast; conditions: n = 4
F683L mutant strain [4] = assay: Relative drug resistance; format: cell-based, yeast; conditions: n = 4
Pdr5 F1369A mutant = Pdr5 F1369A mutant (Saccharomyces cerevisiae, UniProt P33302, F1369A); assay: Whole-cell R6G transport against a concentration gradient; format: cell-based, yeast
Sequence of Pdr5 F1369A mutant (P33302 whole entry F1369A): as the sequence (P33302 whole entry G1371A) above, with F1369A, A1371G counted along it

Pdr5 G1371A = Pdr5 G1371A (Saccharomyces cerevisiae, UniProt P33302, G1371A); assay: Inhibition of Pdr5 ATPase activity in purified PM vesicles; format: biochemical, yeast; conditions: relative to WT
Sequence of Pdr5 G1371A (P33302 whole entry G1371A): as the sequence (P33302 whole entry G1371A) above

Pdr5 V1372A = Pdr5 V1372A (Saccharomyces cerevisiae, UniProt P33302, V1372A); assay: biochemical; format: biochemical, yeast
Sequence of Pdr5 V1372A (P33302 whole entry V1372A): as the sequence (P33302 whole entry G1371A) above, with A1371G, V1372A counted along it

Pdr5 WT = Pdr5 WT (Saccharomyces cerevisiae, UniProt P33302); assay: Inhibition of Pdr5 ATPase activity in purified PM vesicles; format: biochemical, yeast
Sequence of Pdr5 WT (P33302 whole entry): as the sequence (P33302 whole entry G1371A) above, with A1371G counted along it

[5] = target: Pdr5 V1372A, I685A double mutant (Saccharomyces cerevisiae, UniProt P33302, I685A/V1372A); assay: biochemical; parameters: species or system yeast
Sequence of Pdr5 V1372A, I685A double mutant (P33302 whole entry I685A/V1372A): as the sequence (P33302 whole entry G1371A) above, with I685A, A1371G, V1372A counted along it

Pdr5 I685A = Pdr5 I685A (Saccharomyces cerevisiae, UniProt P33302, I685A); assay: biochemical; format: biochemical, yeast
Sequence of Pdr5 I685A (P33302 whole entry I685A): as the sequence (P33302 whole entry G1371A) above, with I685A, A1371G counted along it

V1372A mutant strain = format: cell-based, yeast; conditions: liquid YPD, 30 °C, n = 3
I685A mutant strain = format: cell-based, yeast; conditions: liquid YPD, 30 °C, n = 3
M1373A mutant strain = assay: Relative drug resistance in liquid YPD culture; format: cell-based, yeast; conditions: compared with ΔPdr5 control strain

Question: For CC/N=c1\cc2oc3cc(NCC)c(C)cc3c(-c3ccccc3C(=O)OCC)c-2cc1C [R6G, rhodamine 6G], which “Retained R6G in double mutant relative to WT strain” value [1] is on record?
Answer: twice

Question: And the “Retained R6G fluorescence, ΔPdr5 strain” value (ΔPdr5 strain)?
Answer: 5001 a.u.

Question: And the “Retained R6G fluorescence, G1371A strain” value (Pdr5 G1371A strain)?
Answer: 3093 a.u.

Question: And the “Retained R6G fluorescence, M1373A mutant” value (Pdr5 M1373A mutant)?
Answer: 4900 a.u.

Question: And the “Fluorescence accumulated by F683L mutant relative to WT control” value (Pdr5 F683L mutant)?
Answer: about 3 ×

Question: What about the “Minimum inhibitory concentration of F683L mutant relative to WT value” (F683L mutant strain [2]) of the same compound?
Answer: one-eighth

Question: What about the “Retained R6G fluorescence, WT control strain” value (Pdr5 WT control strain) of the same compound?
Answer: 272.6 a.u.

Question: And the “Sensitivity of M1373T and A684S mutants relative to WT” value [3]?
Answer: indistinguishable from the WT

Question: And the “Rank of F683L mutant sensitivity among the four drugs” value (F683L mutant strain [4])?
Answer: most sensitive

Question: And the “Retained fluorescence of F1369A mutant relative to WT control” value (Pdr5 F1369A mutant; against R6G gradient)?
Answer: ~5 ×

Question: What about the “Retained R6G fluorescence, F1369A mutant” value (Pdr5 F1369A mutant; median, 90 min, 30 °C, Hepes-glucose buffer) of the same compound?
Answer: 1288 a.u.

Question: For c1ccc(-c2ccc(C(c3ccccc3)n3ccnc3)cc2)cc1 (stereo not shown) [bifonazole], which “Sensitivity of G1371A ATPase to allosteric inhibition” value (Pdr5 G1371A) is on record?
Answer: strikingly hypersensitive

Question: What about the IC50 (Pdr5 V1372A) of the same compound?
Answer: 3.29 µM

Question: What about the “IC50 of single mutant V1372A compared with WT” value (Pdr5 V1372A; ATPase inhibition, in words) of the same compound?
Answer: not significantly different from the WT

Question: And the IC50 (Pdr5 WT)?
Answer: 2.86 µM

Question: What about the IC50 [5] of the same compound?
Answer: 13 µM

Question: And the IC50 (Pdr5 I685A)?
Answer: 2.58 µM

Question: And the “IC50 of single mutant I685A compared with WT” value (Pdr5 I685A; ATPase inhibition, in words)?
Answer: not significantly different from the WT

Question: What does the source list for C/C=C/C/C=C/CCC(=O)[C@H]1O[C@H]1C(N)=O [cerulenin]?
Answer: Resistance of V1372A mutant relative to WT (V1372A mutant strain): hyper-resistant; Resistance of I685A mutant relative to WT (I685A mutant strain): hypersensitive

Question: For CC(C)(C)C(=O)C(Oc1ccc(Cl)cc1)n1ccnc1 (stereo not shown) [climbazole], which “Resistance of V1372A mutant relative to WT” value (V1372A mutant strain) is on record?
Answer: hypersensitive

Question: And the “Resistance of M1373A mutant” value (M1373A mutant strain)?
Answer: phenotypically indistinguishable from the ΔPdr5 control strain

Question: And the “Resistance of I685A mutant relative to WT” value (I685A mutant strain)?
Answer: hypersensitive

Question: What does the source list for C[C@@H]1C[C@@H]([C@H](O)CC2CC(=O)NC(=O)C2)C(=O)[C@@H](C)C1 [cycloheximide]?
Answer: Resistance of V1372A mutant relative to WT (V1372A mutant strain): hypersensitive; Resistance of M1373A mutant (M1373A mutant strain): phenotypically indistinguishable from the ΔPdr5 control strain; Sensitivity of F683L mutant (F683L mutant strain [2]): hypersensitive; Sensitivity of M1373T and A684S mutants relative to WT [3]: mildly hypersensitive; Resistance of I685A mutant relative to WT (I685A mutant strain): mildly hyper-resistant

Question: Which “Sensitivity of F683L mutant” value (F683L mutant strain [2]) does the source give for OC(Cn1cncn1)(Cn1cncn1)c1ccc(F)cc1F [fluconazole] here?
Answer: hypersensitive

Question: What about the “Sensitivity of M1373T and A684S mutants relative to WT” value [3] of the same compound?
Answer: quite hypersensitive

Question: Which results are given for CC(=O)N1CCN(c2ccc(OCC3COC(Cn4ccnc4)(c4ccc(Cl)cc4Cl)O3)cc2)CC1 (stereo not shown) [ketoconazole]?
Answer: Sensitivity of M1373T and A684S mutants relative to WT [3]: quite hypersensitive; Rank of F683L mutant sensitivity among the four drugs (F683L mutant strain [4]): least sensitive

Question: Which results are given for CC/C(=C(\c1ccccc1)c1ccc(OCCN(C)C)cc1)c1ccccc1 [tamoxifen]?
Answer: Resistance of V1372A mutant relative to WT (V1372A mutant strain): hyper-resistant; Resistance of I685A mutant relative to WT (I685A mutant strain): hypersensitive

From publication PMC9723933 (The Journal of Biological Chemistry, 2022)
